Test results published in ChEMBL document CHEMBL4619808, “Tailoring the Physicochemical Properties of Antimicrobial Peptides onto a Thiazole-Based γ-Peptide Foldamer” (J Med Chem, 2020).
Values after ≈ are worked out from the molar mass of the structure shown.

Tests used:
Bacillus subtilis [1] = experiment: Antimicrobial activity against Bacillus subtilis ATCC 6633 assessed as inhibition of microbial growth incubated for 24 hrs; type: functional; details: ATCC 6633, 24 h
Method in brief: (§1)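 Broth microdilution. Strains grown overnight on TSA at 37°C, suspended to 10⁸ CFU/mL in Tryptone-Sel, then diluted to 10⁶ CFU/mL in double-strength Mueller-Hinton broth. Two-fold serial dilutions in sterile water (pH 7.4–7.7) mixed 1:1 with inoculum. Incubation 24 h at 37°C. MIC is the lowest concentration inhibiting growth. Duplicate wells, three independent experiments.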

Escherichia coli [2] = experiment: Antimicrobial activity against Escherichia coli ATCC 8739 assessed as inhibition of microbial growth incubated for 24 hrs; type: functional; details: ATCC 8739, 24 h; method in brief: as §1
Candida albicans [3] = experiment: Microbicidal activity against Candida albicans ATCC 10231 assessed as inhibition of colony growth incubated for 48 hrs followed by replating and further incubated for 48 hrs; type: functional; details: ATCC 10231, 48 h
Escherichia coli [4] = experiment: Microbicidal activity against Escherichia coli ATCC 8739 assessed as inhibition of colony growth incubated for 24 hrs followed by replating and further incubated for 24 hrs; type: functional; details: ATCC 8739, 24 h
Pseudomonas aeruginosa [5] = experiment: Antimicrobial activity against Pseudomonas aeruginosa ATCC 9027 assessed as inhibition of microbial growth incubated for 24 hrs; type: functional; details: ATCC 9027, 24 h; method in brief: as §1
Candida albicans [6] = experiment: Antimicrobial activity against Candida albicans ATCC 10231 assessed as inhibition of microbial growth incubated for 48 hrs; type: functional; details: ATCC 10231, 48 h
Method in brief: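 C. albicans grown 48 h on Sabouraud at 20–25°C, suspended to 10⁸ CFU/mL, then diluted to 10⁶ CFU/mL in double-strength Mueller-Hinton broth. Two-fold serial dilutions in water (pH 7.4–7.7) mixed 1:1 with inoculum. Incubation 48 h at 25°C. MIC is the lowest concentration inhibiting growth. Duplicate wells, three independent experiments.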

Enterococcus faecalis [7] = experiment: Microbicidal activity against Enterococcus faecalis ATCC 29121 assessed as inhibition of colony growth incubated for 24 hrs followed by replating and further incubated for 24 hrs; type: functional; details: ATCC 29121, 24 h
Enterococcus faecalis [8] = experiment: Antimicrobial activity against Enterococcus faecalis ATCC 29121 assessed as inhibition of microbial growth incubated for 24 hrs; type: functional; details: ATCC 29121, 24 h; method in brief: as §1
Bacillus subtilis [9] = experiment: Microbicidal activity against Bacillus subtilis ATCC 6633 assessed as inhibition of colony growth incubated for 24 hrs followed by replating and further incubated for 24 hrs; type: functional; details: ATCC 6633, 24 h
Staphylococcus aureus [10] = experiment: Antimicrobial activity against Staphylococcus aureus ATCC 6538 assessed as inhibition of microbial growth incubated for 24 hrs; type: functional; details: ATCC 6538, 24 h; method in brief: as §1
[11] = Hemolytic activity in human RBC assessed as induction of hemolysis incubated for 1 hr; type: cell-based, Erythrocyte; details: red blood cells (erythrocytes), read-out: HD50
Method in brief: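 Human RBCs washed in PBS and used at 5% packed cell volume, mixed 1:1 with two-fold serial dilutions in PBS (pH 7.4–7.7). Incubation 1 h at 37°C, then centrifugation at 1500g for 10 min at 5°C. Supernatant absorbance read at 490 nm against PBS (0%) and 1% SDS/Tris (100%) controls. HC50 from three independent experiments, double duplicate.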

Staphylococcus aureus [12] = experiment: Microbicidal activity against Staphylococcus aureus ATCC 6538 assessed as inhibition of colony growth incubated for 24 hrs followed by replating and further incubated for 24 hrs; type: functional; details: ATCC 6538, 24 h
Pseudomonas aeruginosa [13] = experiment: Microbicidal activity against Pseudomonas aeruginosa ATCC 9027 assessed as inhibition of colony growth incubated for 24 hrs followed by replating and further incubated for 24 hrs; type: functional; details: ATCC 9027, 24 h
Escherichia coli [14] = experiment: Antimicrobial activity against Escherichia coli ATCC 8739 assessed as inhibition of microbial growth measured after 8 passes in presence of sublethal compound concentration concentrations; type: functional

SMILES	MIC (Bacillus subtilis [1]) [µM]	MIC (Escherichia coli [2])	MIC (Pseudomonas aeruginosa [5]) [µM]	MIC (Candida albicans [6]) [µM]	MIC (Enterococcus faecalis [8]) [µM]	MIC (Staphylococcus aureus [10]) [µM]	MBC (Candida albicans [3]) [µM]	MBC (Escherichia coli [4]) [µM]	MBC (Enterococcus faecalis [7]) [µM]	MBC (Bacillus subtilis [9]) [µM]	HC50 at 1 h [11] [µM]	MBC (Staphylococcus aureus [12]) [µM]	MBC (Pseudomonas aeruginosa [13]) [µM]	MIC (Escherichia coli [14]) [µg/mL]
CC(=O)N[C@@H](CCCCN)c1nc(C)sc1C(=O)N[C@@H](C)c1nc(CCCCN)sc1C(=O)N[C@@H](C)c1nc(C)sc1C(=O)N[C@@H](CCCCN)c1nc(C)sc1C(=O)N[C@@H](C)c1nc(CCCCN)sc1C(=O)N[C@@H](C)c1nc(C)sc1C(=O)N[C@@H](CCCCN)c1nc(C)sc1C(=O)N[C@@H](C)c1nc(CCCCN)sc1C(=O)N[C@@H](C)c1nc(C)sc1C(=O)N[C@@H](CCCCN)c1nc(C)sc1C(=O)N[C@@H](C)c1nc(CCCCN)sc1C(=O)N[C@@H](C)c1nc(C)sc1C(N)=O	0.5	1.6 µM	3.9	3.7	> 150	26	3.7 (≈ 9.38 µg/mL)	1.6 (≈ 4.06 µg/mL)	> 150	0.5 (≈ 1.27 µg/mL)	> 100	57 (≈ 144 µg/mL)	5.2 (≈ 13.2 µg/mL)	–
CC(=O)N[C@@H](CCCCN)c1nc(C)sc1C(=O)N[C@@H](C)c1nc(CCCCN)sc1C(=O)N[C@@H](C)c1nc(C)sc1C(=O)N[C@@H](CCCCN)c1nc(C)sc1C(=O)N[C@@H](C)c1nc(CCCCN)sc1C(=O)N[C@@H](C)c1nc(C)sc1C(=O)N[C@@H](CCCCN)c1nc(C)sc1C(=O)N[C@@H](C)c1nc(CCCCN)sc1C(=O)N[C@@H](C)c1nc(C)sc1C(N)=O	0.8	5.2 µM	42	10.4	> 150	> 150	10.4 (≈ 19.9 µg/mL)	7.3 (≈ 14 µg/mL)	> 150	0.8 (≈ 1.53 µg/mL)	> 100	> 150	83 (≈ 159 µg/mL)	–
CC(=O)N[C@@H](CCCCN)c1nc(C)sc1C(=O)N[C@@H](C)c1nc(C)sc1C(=O)N[C@@H](C)c1nc(CCCCN)sc1C(=O)N[C@@H](C)c1nc(C)sc1C(=O)N[C@@H](C)c1nc(CCCCN)sc1C(=O)N[C@@H](CCCCN)c1nc(C)sc1C(=O)N[C@@H](C)c1nc(CCCCN)sc1C(=O)N[C@@H](CCCCN)c1nc(C)sc1C(=O)N[C@@H](C)c1nc(C)sc1C(=O)N[C@@H](C)c1nc(C)sc1C(=O)N[C@@H](C)c1nc(CCCCN)sc1C(=O)N[C@@H](CCCCN)c1nc(C)sc1C(N)=O	0.8	5.2 µM	100	50	> 150	100	62.5 (≈ 158 µg/mL)	8.3 (≈ 21 µg/mL)	> 150	0.8 (≈ 2.03 µg/mL)	> 100	> 100	> 100	–
CO/N=C(\C(=O)N[C@@H]1C(=O)N2C(C(=O)O)=C(COC(C)=O)CS[C@H]12)c1csc(N)n1 [CEFOTAXIME]	–	< 0.05 µg/mL	–	–	–	–	–	–	–	–	–	–	–	0.8
CC(=O)N[C@@H](CCCNC(=N)N)c1nc(C)sc1C(=O)N[C@@H](C)c1nc(CCCNC(=N)N)sc1C(=O)N[C@@H](C)c1nc(C)sc1C(=O)N[C@@H](CCCNC(=N)N)c1nc(C)sc1C(=O)N[C@@H](C)c1nc(CCCNC(=N)N)sc1C(=O)N[C@@H](C)c1nc(C)sc1C(=O)N[C@@H](CCCNC(=N)N)c1nc(C)sc1C(=O)N[C@@H](C)c1nc(CCCNC(=N)N)sc1C(=O)N[C@@H](C)c1nc(C)sc1C(N)=O	0.5	0.8 µM	54	9.4	100	14.6	12.5 (≈ 26 µg/mL)	0.8 (≈ 1.67 µg/mL)	> 100	0.5 (≈ 1.04 µg/mL)	> 100	16.5 (≈ 34.4 µg/mL)	100 (≈ 208 µg/mL)	–
CC[C@H](C)[C@H](NC(=O)CN)C(=O)NCC(=O)N[C@@H](C)C(=O)N[C@H](C(=O)N[C@@H](CC(C)C)C(=O)N[C@@H](CCCCN)C(=O)N[C@H](C(=O)N[C@@H](CC(C)C)C(=O)N[C@H](C(=O)N[C@H](C(=O)NCC(=O)N[C@@H](CC(C)C)C(=O)N1CCC[C@H]1C(=O)N[C@@H](C)C(=O)N[C@@H](CC(C)C)C(=O)N[C@H](C(=O)N[C@@H](CO)C(=O)N[C@@H](Cc1c[nH]c2ccccc12)C(=O)N[C@H](C(=O)N[C@@H](CCCCN)C(=O)N[C@@H](CCCNC(=N)N)C(=O)N[C@@H](CCCCN)C(=O)N[C@@H](CCCNC(=N)N)C(=O)N[C@@H](CCC(N)=O)C(=O)N[C@@H](CCC(N)=O)C(N)=O)[C@@H](C)CC)[C@@H](C)CC)[C@@H](C)O)[C@@H](C)O)C(C)C)C(C)C [MELITTIN]	–	–	–	1.6	1.6	–	1.6 (≈ 4.55 µg/mL)	4.7 (≈ 13.4 µg/mL)	1.6 (≈ 4.55 µg/mL)	1.1 (≈ 3.13 µg/mL)	–	1.2 (≈ 3.42 µg/mL)	3.1 (≈ 8.82 µg/mL)	–

The next lines start with results.

MIC (Bacillus subtilis [1]) [µM]	MIC (Escherichia coli [2])	MIC (Pseudomonas aeruginosa [5]) [µM]	MIC (Candida albicans [6]) [µM]	MIC (Enterococcus faecalis [8]) [µM]	MIC (Staphylococcus aureus [10]) [µM]	SMILES	MBC (Candida albicans [3]) [µM]	MBC (Escherichia coli [4]) [µM]	MBC (Enterococcus faecalis [7]) [µM]	MBC (Bacillus subtilis [9]) [µM]	HC50 at 1 h [11] [µM]	MBC (Staphylococcus aureus [12]) [µM]	MBC (Pseudomonas aeruginosa [13]) [µM]	MIC (Escherichia coli [14]) [µg/mL]
0.5	23 µM	> 100	25	3.1	3.1	CC(=O)N[C@@H](CCCNC(=N)N)c1nc(C)sc1C(=O)N[C@@H](C)c1nc(C)sc1C(=O)N[C@@H](C)c1nc(C)sc1C(=O)N[C@@H](CCCNC(=N)N)c1nc(C)sc1C(=O)N[C@@H](C)c1nc(C)sc1C(=O)N[C@@H](C)c1nc(C)sc1C(=O)N[C@@H](CCCNC(=N)N)c1nc(C)sc1C(=O)N[C@@H](C)c1nc(C)sc1C(=O)N[C@@H](C)c1nc(C)sc1C(=O)N[C@@H](CCCNC(=N)N)c1nc(C)sc1C(=O)N[C@@H](C)c1nc(C)sc1C(=O)N[C@@H](C)c1nc(C)sc1C(N)=O	50 (≈ 121 µg/mL)	30 (≈ 72.5 µg/mL)	11.5 (≈ 27.8 µg/mL)	0.5 (≈ 1.21 µg/mL)	46	8.3 (≈ 20.1 µg/mL)	–	–
> 150	> 150 µM	> 150	> 150	> 150	> 150	CC(=O)N[C@@H](CCCCN)c1nc(C)sc1C(=O)N[C@@H](C)c1nc(CCCCN)sc1C(=O)N[C@@H](C)c1nc(C)sc1C(N)=O	> 150	> 150	> 150	> 150	> 100	> 150	> 150	–
30	> 150 µM	> 150	62.5	> 150	> 150	CC(=O)N[C@@H](CCCCN)c1nc(C)sc1C(=O)N[C@@H](C)c1nc(CCCCN)sc1C(=O)N[C@@H](C)c1nc(C)sc1C(=O)N[C@@H](CCCCN)c1nc(C)sc1C(=O)N[C@@H](C)c1nc(CCCCN)sc1C(=O)N[C@@H](C)c1nc(C)sc1C(N)=O	130 (≈ 169 µg/mL)	> 150	> 150	30 (≈ 38.9 µg/mL)	> 100	> 150	> 150	–
4.2	14.6 µM	14.6	25	10.4	16.7	CC(=O)N[C@@H](CCCCN)c1nc(C)sc1C(=O)N[C@@H](CC(C)C)c1nc(CCCCN)sc1C(=O)N[C@@H](C)c1nc(CC(C)C)sc1C(=O)N[C@@H](CCCCN)c1nc(C)sc1C(=O)N[C@@H](CC(C)C)c1nc(CCCCN)sc1C(=O)N[C@@H](C)c1nc(CC(C)C)sc1C(=O)N[C@@H](CCCCN)c1nc(C)sc1C(=O)N[C@@H](CC(C)C)c1nc(CCCCN)sc1C(=O)N[C@@H](C)c1nc(CC(C)C)sc1C(=O)N[C@@H](CCCCN)c1nc(C)sc1C(=O)N[C@@H](CC(C)C)c1nc(CCCCN)sc1C(=O)N[C@@H](C)c1nc(CC(C)C)sc1C(N)=O	25 (≈ 71.8 µg/mL)	16.5 (≈ 47.4 µg/mL)	12.5 (≈ 35.9 µg/mL)	6.2 (≈ 17.8 µg/mL)	> 100	25 (≈ 71.8 µg/mL)	19 (≈ 54.6 µg/mL)	–
